Source: ChEMBL document CHEMBL3526104 (Drug Metab Dispos, 2011)

Columns and labels:
Cytochrome P450 3A4 [1] = target: T1, Cytochrome P450 3A4 (Homo sapiens, UniProt P08684); assay: Drug metabolism assessed as human recombinant CYP3A4-mediated GSK525060 formation at 10 uM after 30 mins by HPLC-MS/MS method; type: ADME; conditions: recombinant enzyme, 0.5 h
How it was run: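 Recombinant human CYP3A4 in 50 mM phosphate buffer, pH 7.4, with an NADPH-generating system. […] GSK525060 formation quantified by HPLC-MS/MS.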

[2] = AUC (0 to t) in healthy human at 100 mg, po administered as single dose on day 4 and cotreated with ketoconazole at 400 mg, po qd on day 1 to 7; type: ADME, organism-based; set-up: dosed compound name Casopitant; conditions: plasma
[3] = AUC (0 to t) in healthy human at 100 mg, po administered as single dose; type: ADME, organism-based; set-up: dosed compound name Casopitant; conditions: plasma
[4] = Cmax in healthy human at 100 mg, po administered as single dose; type: ADME, organism-based; conditions: in vivo
[5] = Cmax in healthy human at 100 mg, po administered as single dose on day 4 and cotreated with ketoconazole at 400 mg, po qd on day 1 to 7; type: ADME, organism-based; conditions: in vivo
[6] = Tmax in healthy human at 100 mg, po administered as single dose; type: ADME, organism-based; set-up: dosed compound name Casopitant; conditions: in vivo
[7] = Tmax in healthy human at 100 mg, po administered as single dose on day 4 and cotreated with ketoconazole at 400 mg, po qd on day 1 to 7; type: ADME, organism-based; set-up: dosed compound name Casopitant; conditions: in vivo
[8] = AUC (0 to t) in healthy human at 150 mg, po administered as single dose; type: ADME, organism-based; set-up: dosed compound name Casopitant; conditions: plasma
[9] = AUC (0 to t) in healthy human at 150 mg, po administered as single dose on day 8 and cotreated with rifampin at 600 mg, po qd on day 1 to 9; type: ADME, organism-based; set-up: dosed compound name Casopitant; conditions: plasma
[10] = Cmax in healthy human at 150 mg, po administered as single dose; type: ADME, organism-based; conditions: in vivo
[11] = Cmax in healthy human at 150 mg, po administered as single dose on day 8 and cotreated with rifampin at 600 mg, po qd on day 1 to 9; type: ADME, organism-based; conditions: in vivo
[12] = Tmax in healthy human at 150 mg, po administered as single dose; type: ADME, organism-based; set-up: dosed compound name Casopitant; conditions: in vivo
[13] = Tmax in healthy human at 150 mg, po administered as single dose on day 8 and cotreated with rifampin at 600 mg, po qd on day 1 to 9; type: ADME, organism-based; set-up: dosed compound name Casopitant; conditions: in vivo
[14] = Half life in healthy human at 150 mg, po administered as single dose; type: ADME, organism-based; set-up: dosed compound name Casopitant; conditions: in vivo
[15] = Half life in healthy human at 150 mg, po administered as single dose on day 8 and cotreated with rifampin at 600 mg, po qd on day 1 to 9; type: ADME, organism-based; set-up: dosed compound name Casopitant; conditions: in vivo
[16] = Lipophilicity, log P of the compound; type: physicochemical; conditions: octanol/water
[17] = Dissociation constant, pKa of the compound; type: physicochemical
[18] = Unbound fraction in human plasma; type: ADME, cell-free
CYP3A4 = CYP3A4 (Homo sapiens, UniProt P08684); assay: Metabolism dependent inactivation of CYP3A4 in human liver microsomes pretreated with compound in presence of midazolam substrate and NADPH by HPLC-MS/MS method relative to untreated control; conditions: probe midazolam
Cytochrome P450 3A4 [19] = target: T1, Cytochrome P450 3A4; assay: Drug metabolism in human liver microsomes assessed as CYP3A4-mediated GSK525060 formation at 5 to 20 uM up to 30 mins by HPLC-MS/MS method; type: ADME; conditions: 0.5 h
How it was run: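 Pooled human liver microsomes in 50 mM phosphate buffer, pH 7.4, with an NADPH-generating system. […] GSK525060 measured by HPLC-MS/MS.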

[20] = Volume of distribution at steady state in human; type: ADME, organism-based; set-up: dosed compound name Casopitant; conditions: in vivo, read-out: Vdss
[21] = Unbound fraction in human gut; type: ADME, tissue-based; set-up: dosed compound name Casopitant
Liver microsome = assay: Intrinsic clearance in human liver microsomes assessed per mg protein; type: ADME
How it was run: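 CLint derived from Km and Vmax of GSK525060 formation in human liver microsomes. […] Metabolite measured by HPLC-MS/MS; Michaelis-Menten fit by non-linear regression.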

Cytochrome P450 3A4 [22] = target: T1, Cytochrome P450 3A4; assay: Fraction of drug metabolized assessed as human CYP3A4-mediated drug metabolism; type: ADME; conditions: recombinant enzyme
Homo sapiens [23] = assay: Cmax in healthy human assessed as fold change at 100 mg, po in presence of 400 mg ketoconazole; type: ADME, organism-based; set-up: dosed compound name Casopitant; conditions: in vivo
How it was run: (§1)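 Open-label study, healthy subjects (n=12 enrolled; 13 per treatment in table): single oral 100 mg dose given alone on Day 1, then with oral ketoconazole 400 mg once daily for 7 days, co-dosed on Day 4 of ketoconazole. Plasma parent drug measured by validated HPLC-MS/MS at selected time points; ratios from geometric means of AUC(0-t) and Cmax, 90% CI.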

Homo sapiens [24] = assay: AUC in healthy human assessed as fold change at 100 mg, po in presence of 400 mg ketoconazole; type: ADME, organism-based, Plasma; set-up: dosed compound name Casopitant; conditions: in vivo; how it was run: as §1
Homo sapiens [25] = assay: Cmax in healthy human assessed as fold change at 150 mg, po in presence of 600 mg rifampin; type: ADME, organism-based; set-up: dosed compound name Casopitant; conditions: in vivo
How it was run: (§2)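 Open-label study, 12 healthy subjects: single oral 150 mg dose alone on Day 1, then with oral rifampin 600 mg once daily (study Days 9-17), co-dosed on Day 16. Plasma parent drug measured by validated HPLC-MS/MS at selected time points; fold change from geometric means of AUC(0-t) and Cmax, 90% CI.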

Homo sapiens [26] = assay: AUC in healthy human assessed as fold change at 150 mg, po in presence of 600 mg rifampin; type: ADME, organism-based, Plasma; set-up: dosed compound name Casopitant; conditions: in vivo; how it was run: as §2
Homo sapiens [27] = assay: AUC (0 to infinity) in healthy human assessed as fold change in presence of casopitant 30 mg, po once daily administered for 3 days; type: ADME, organism-based, Plasma; conditions: in vivo, 72 h
Homo sapiens [28] = assay: AUC (0 to infinity) in healthy human assessed as fold change in presence of casopitant 30 mg, po once daily administered for 14 days; type: ADME, organism-based, Plasma; conditions: in vivo, 336 h
Homo sapiens [29] = assay: AUC (0 to infinity) in healthy human assessed as fold change in presence of casopitant 120 mg, po once daily administered for 3 days; type: ADME, organism-based, Plasma; conditions: in vivo, 72 h
Homo sapiens [30] = assay: AUC (0 to infinity) in healthy human assessed as fold change in presence of casopitant 120 mg, po once daily administered for 14 days; type: ADME, organism-based, Plasma; conditions: in vivo, 336 h

T1 sequence (P08684 whole entry): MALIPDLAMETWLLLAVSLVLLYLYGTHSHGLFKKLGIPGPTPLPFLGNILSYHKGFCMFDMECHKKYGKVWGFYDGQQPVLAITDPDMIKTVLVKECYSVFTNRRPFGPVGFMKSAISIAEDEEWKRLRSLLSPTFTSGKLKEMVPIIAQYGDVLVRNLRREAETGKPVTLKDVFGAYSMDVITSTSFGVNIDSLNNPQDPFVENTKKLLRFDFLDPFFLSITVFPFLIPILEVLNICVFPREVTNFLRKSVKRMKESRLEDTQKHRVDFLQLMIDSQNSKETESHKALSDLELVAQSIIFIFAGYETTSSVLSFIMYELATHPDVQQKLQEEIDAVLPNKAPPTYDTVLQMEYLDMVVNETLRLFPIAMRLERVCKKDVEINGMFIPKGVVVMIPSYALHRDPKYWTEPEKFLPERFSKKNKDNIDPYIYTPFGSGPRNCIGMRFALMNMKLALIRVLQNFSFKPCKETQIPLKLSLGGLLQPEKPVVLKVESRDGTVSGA
Sequence of CYP3A4 (P08684 whole entry): as above

## CC(=O)N1CCN([C@H]2CCN(C(=O)N(C)[C@H](C)c3cc(C(F)(F)F)cc(C(F)(F)F)c3)[C@@H](c3ccc(F)cc3C)C2)CC1 [CASOPITANT]
Cytochrome P450 3A4 [1]
  Drug metabolism: metabolite_detected
[2]
  AUC(0-t): 31200 ng·h/mL
[3]
  AUC(0-t): 2590 ng·h/mL
[4]
  Cmax: 457 ng/mL
[5]
  Cmax: 1250 ng/mL
[6]
  Tmax: 1 h
[7]
  Tmax: 2 h
[8]
  AUC(0-t): 6570 ng·h/mL
[9]
  AUC(0-t): 273 ng·h/mL
[10]
  Cmax: 847 ng/mL
[11]
  Cmax: 93.2 ng/mL
[12]
  Tmax: 1.25 h
[13]
  Tmax: 1 h
[14]
  half-life: 19.2 h
[15]
  half-life: 6.45 h
[16]
  logP: 5.6
[17]
  pKa: 6.3
[18]
  fraction unbound: 0.005
CYP3A4
  KI: 3.1 µM
Cytochrome P450 3A4 [19]
  Drug metabolism: metabolite_detected
[20]
  Vd: 2.58 L/kg
[21]
  fraction unbound: 1
Liver microsome
  CLint: 25 µL/min/mg
Cytochrome P450 3A4 [22]
  Fm: 1
Homo sapiens [23]
  fold change (FC): 2.71
Homo sapiens [24]
  fold change (FC): 12.1
Homo sapiens [25]
  fold change (FC): 0.11
Homo sapiens [26]
  fold change (FC): 0.04

## Cc1ncc2n1-c1ccc(Cl)cc1C(c1ccccc1F)=NC2 [MIDAZOLAM]
Homo sapiens [27]
  fold change (FC): 2.02
Homo sapiens [28]
  fold change (FC): 1.76
Homo sapiens [29]
  fold change (FC): 2.67
Homo sapiens [30]
  fold change (FC): 3.49

## COC(=O)C1=C(C)NC(C)=C(C(=O)OC)C1c1ccccc1[N+](=O)[O-] [NIFEDIPINE]
Homo sapiens [27]
  fold change (FC): 1.56
Homo sapiens [28]
  fold change (FC): 1.61
Homo sapiens [29]
  fold change (FC): 1.77
Homo sapiens [30]
  fold change (FC): 1.42
